From PubChem
Most compounds without a hit are left out; they make up all but 4.6% or so of the library.
UCH37 DUB inh: inhibitors of human deubiquitinating enzyme UCH37; Q9Y5K5; purified proteasome/UCH37, Ub-AMC cleavage fluorescence; inhibition, % (test concentration not listed); actives 0.33% (n = 330,000); AID 588478;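 active means mean inhibition over replicate wells above about 20%, limit read from the data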
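System: Proteasome-associated human UCH37 deubiquitinase; Input: 0.15 nM proteasome in added enzyme buffer; Also added: Ub-AMC substrate from 1 µM stock; Incubation: 30 min compound-proteasome preincubation then 25 min substrate reaction, room temperature; Detection: fluorescence, ex 355 nm, em 460 nm; Read-out: % inhibition of Ub-AMC cleavage fluorescence; Benchmarks: no-proteasome and no-compound wells.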
FAS-TE inh: inhibitors of human fatty acid synthase thioesterase domain; P49327; recombinant FAS-TE, OMFH fluorogenic substrate, fluorescence endpoint; inhibition, % at 15 µM; actives 0.67% (n = 360,000); AID 602261;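 active means compounds whose normalised, plate-corrected inhibition of enzyme fluorescence in the single-dose primary screen is 50% or more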
Target sequence (P49327 whole entry, looked up, the tested form may be a part): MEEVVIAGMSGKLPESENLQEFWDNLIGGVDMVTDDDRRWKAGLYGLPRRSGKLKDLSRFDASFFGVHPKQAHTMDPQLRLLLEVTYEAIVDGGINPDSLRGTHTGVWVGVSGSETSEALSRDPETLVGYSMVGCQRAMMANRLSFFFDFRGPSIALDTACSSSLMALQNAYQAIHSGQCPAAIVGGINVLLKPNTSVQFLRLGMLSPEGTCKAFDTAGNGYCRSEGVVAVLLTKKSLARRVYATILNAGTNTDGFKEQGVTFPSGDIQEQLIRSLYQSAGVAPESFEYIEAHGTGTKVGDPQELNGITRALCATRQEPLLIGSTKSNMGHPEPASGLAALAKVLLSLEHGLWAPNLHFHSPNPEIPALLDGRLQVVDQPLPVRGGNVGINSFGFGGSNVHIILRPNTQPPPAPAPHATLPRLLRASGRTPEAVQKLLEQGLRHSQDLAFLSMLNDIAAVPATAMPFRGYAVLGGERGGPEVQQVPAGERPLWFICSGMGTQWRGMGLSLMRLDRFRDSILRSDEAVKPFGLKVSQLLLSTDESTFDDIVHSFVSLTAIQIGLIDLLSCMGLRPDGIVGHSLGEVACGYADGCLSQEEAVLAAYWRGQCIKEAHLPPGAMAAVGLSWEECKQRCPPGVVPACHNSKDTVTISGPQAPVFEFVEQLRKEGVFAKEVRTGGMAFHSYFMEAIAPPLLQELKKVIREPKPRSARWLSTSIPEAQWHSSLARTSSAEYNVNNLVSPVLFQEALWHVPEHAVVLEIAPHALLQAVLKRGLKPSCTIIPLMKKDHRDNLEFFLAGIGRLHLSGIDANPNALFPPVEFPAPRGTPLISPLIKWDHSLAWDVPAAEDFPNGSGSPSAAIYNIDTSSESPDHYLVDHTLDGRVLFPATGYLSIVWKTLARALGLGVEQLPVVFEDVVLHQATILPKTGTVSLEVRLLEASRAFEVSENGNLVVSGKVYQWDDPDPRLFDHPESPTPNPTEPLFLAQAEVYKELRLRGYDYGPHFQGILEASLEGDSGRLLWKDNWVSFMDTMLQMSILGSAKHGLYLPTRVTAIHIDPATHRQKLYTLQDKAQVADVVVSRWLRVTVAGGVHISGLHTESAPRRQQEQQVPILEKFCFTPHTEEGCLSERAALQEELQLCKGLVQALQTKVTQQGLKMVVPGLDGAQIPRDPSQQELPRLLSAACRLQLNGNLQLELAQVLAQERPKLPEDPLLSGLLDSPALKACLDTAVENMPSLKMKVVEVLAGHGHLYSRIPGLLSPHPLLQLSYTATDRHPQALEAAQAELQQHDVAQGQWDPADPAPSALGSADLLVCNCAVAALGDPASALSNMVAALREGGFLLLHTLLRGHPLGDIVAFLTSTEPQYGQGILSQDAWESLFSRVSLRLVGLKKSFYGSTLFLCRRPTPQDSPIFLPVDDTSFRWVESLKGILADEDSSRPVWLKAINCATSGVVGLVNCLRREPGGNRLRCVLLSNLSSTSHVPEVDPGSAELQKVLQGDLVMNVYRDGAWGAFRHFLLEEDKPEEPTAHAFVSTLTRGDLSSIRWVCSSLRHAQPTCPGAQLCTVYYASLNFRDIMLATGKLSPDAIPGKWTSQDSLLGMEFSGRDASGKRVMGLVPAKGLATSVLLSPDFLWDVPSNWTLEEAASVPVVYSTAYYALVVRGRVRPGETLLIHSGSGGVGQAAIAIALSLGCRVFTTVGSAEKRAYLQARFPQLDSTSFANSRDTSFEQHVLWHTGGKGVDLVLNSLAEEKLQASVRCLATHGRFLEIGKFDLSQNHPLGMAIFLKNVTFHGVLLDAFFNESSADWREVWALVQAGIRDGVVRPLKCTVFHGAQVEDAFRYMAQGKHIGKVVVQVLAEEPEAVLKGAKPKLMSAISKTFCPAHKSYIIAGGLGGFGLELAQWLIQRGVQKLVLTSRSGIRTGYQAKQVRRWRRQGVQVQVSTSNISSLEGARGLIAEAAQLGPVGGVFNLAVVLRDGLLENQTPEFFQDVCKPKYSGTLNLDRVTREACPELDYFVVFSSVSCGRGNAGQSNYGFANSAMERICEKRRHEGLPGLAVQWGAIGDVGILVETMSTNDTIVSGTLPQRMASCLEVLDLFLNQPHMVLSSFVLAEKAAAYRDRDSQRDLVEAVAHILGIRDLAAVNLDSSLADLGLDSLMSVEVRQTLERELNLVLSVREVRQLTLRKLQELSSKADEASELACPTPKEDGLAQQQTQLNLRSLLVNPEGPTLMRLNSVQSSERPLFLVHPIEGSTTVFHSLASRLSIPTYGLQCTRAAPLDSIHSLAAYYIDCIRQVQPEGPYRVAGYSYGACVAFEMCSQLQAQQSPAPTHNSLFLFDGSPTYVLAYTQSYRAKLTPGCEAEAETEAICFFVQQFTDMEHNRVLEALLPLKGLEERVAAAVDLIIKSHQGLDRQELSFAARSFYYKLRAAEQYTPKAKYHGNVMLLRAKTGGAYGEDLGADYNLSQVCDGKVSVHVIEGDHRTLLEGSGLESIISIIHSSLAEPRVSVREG
Rtt109 HAT inh: C. albicans Rtt109 histone acetyltransferase inhibition. inhibition, % at 34.9 µM. purified Rtt109/Vps75, ThioGlo CoA-SH fluorescence, 4 h. actives 0.16% (n = 330,000). Q5AAJ8;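 active means inhibition of at least 50% in every replicate; inconclusive means best replicate reaches 50% inhibition but some replicates fall short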
ALR H2O2 inh: human ALR oxidase inhibition via reduced H2O2. purified ALR, DTT oxidation, H2O2 HRP-luminol luminescence. AID 485317. actives 3.8% (n = 290,000). inhibition, % (concentration not given with the values). P55789;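 active means mean replicate inhibition above about 79%, with every replicate also reaching it, limit read from the data; inconclusive means only one of the two criteria met; inactive means mean below limit and not every replicate reaching it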
M18AAP inhibitor: PfM18AAP enzyme inhibition; recombinant PfM18AAP, H-Glu-NHMec fluorogenic cleavage; inhibition, % at 7.35 µM; actives 1.2% (n = 290,000); AID 1822;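 active means inhibition above the campaign mean inhibition over all tested compounds plus 3 SD, cut at about 28% in these data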
HDAC3 inhib: inhibitors of human histone deacetylase 3 | actives 0.15% (n = 320,000) | inhibition, % at 8.3 µM | recombinant HDAC3, fluorogenic peptide/trypsin coupled, fluorescence | O15379; in the data active means inhibition above about 26%, passing the limit was not always enough; inconclusive means no clear call, values can overlap the other calls
Of the large screens only hits and unclear results are named; the others gave an inactive call.

Cc1ccc(S(=O)(=O)N(C)c2ccc(C(=O)O)cc2)cc1	none
O=C(N/N=C/c1cccc(O)c1)N/N=C/c1cccc(O)c1	ALR H2O2 inh 82 (no result: UCH37 DUB inh)
Cc1cc(/C=N/NC(N)=S)c(O)c(/C=N/NC(N)=S)c1	M18AAP inhibitor 45 (no result: UCH37 DUB inh, ALR H2O2 inh)
O=C(CN1CCN(c2ccc(O)cc2)CC1)Nc1ccc(S(=O)(=O)N2CCCC2)cc1	ALR H2O2 inh 88 (no result: M18AAP inhibitor)
CCOC(=O)/C=C/C(=O)OCC(=O)Nc1cccc(Br)c1	ALR H2O2 inh 91
COc1cc(OC)c2ccc(=O)oc2c1C(CC(=O)N1CCOCC1)c1ccc(N(C)C)cc1 (centres undefined)	ALR H2O2 inh 98.0 (no result: M18AAP inhibitor)
CCOC(=O)C(C(C)=NNC(=O)C1CC1c1ccccc1)C(C)C (centres undefined)	none (no result: FAS-TE inh, Rtt109 HAT inh, ALR H2O2 inh, M18AAP inhibitor, HDAC3 inhib)
Cc1ccc(C2C(C#N)=C(N)SC(N)=C2C#N)cc1	M18AAP inhibitor 42.4 (no result: ALR H2O2 inh, HDAC3 inhib)
CC(=O)Nc1sc(NN=Cc2ccccc2)nc1-c1ccc(C)cc1	none (no result: FAS-TE inh, Rtt109 HAT inh, ALR H2O2 inh, M18AAP inhibitor, HDAC3 inhib)
C(=NNc1ccccn1)c1ccc(N2CCOCC2)cc1	none (no result: FAS-TE inh, Rtt109 HAT inh, ALR H2O2 inh, M18AAP inhibitor, HDAC3 inhib)
CCN(CC)CCn1c2c(c(SCC(=O)Nc3cccc(C(C)=O)c3)nc1=O)CCCC2	none (no result: ALR H2O2 inh, M18AAP inhibitor, HDAC3 inhib)
Cc1cc(C)nc(NCC(O)CNc2ccccc2C)n1 (centres undefined)	ALR H2O2 inh 98
COc1ccc(CN2CC(=O)N3[C@H]4c5ccccc5OC[C@@H]4[C@H](c4ccccc4)[C@]3(C)C2=O)cc1	none (no result: M18AAP inhibitor)
Cn1cnc([N+](=O)[O-])c1SCC(O)CN1CCCCC1 (centres undefined)	none
NC(=S)NN=Cc1coc2ccc(O)cc2c1=O	none (no result: FAS-TE inh, Rtt109 HAT inh, ALR H2O2 inh, M18AAP inhibitor, HDAC3 inhib)
Cc1cc(C(=O)CSc2nc3ccccc3c(=O)[nH]2)c(C)n1C	ALR H2O2 inh 98
CCOc1cc(C=NNc2nc(=O)[nH]nc2C)ccc1O	none (no result: FAS-TE inh, Rtt109 HAT inh, ALR H2O2 inh, M18AAP inhibitor, HDAC3 inhib)
CC(=O)c1ccc(NC(=O)CSc2nc(=O)n(CCN3CCOCC3)c3c2CCC3)cc1	ALR H2O2 inh 98 (no result: M18AAP inhibitor)
CC(C)C(c1nnnn1C1CCCC1)N1c2ccccc2CC1C (centres undefined)	ALR H2O2 inh 99
CCOC(=O)c1[nH]c2ccc(C)cc2c1N=CN(CC)CC	ALR H2O2 inh 99
CCCN1C(=O)CC(=O)N=C1SCC(=O)Nc1ccccc1F	ALR H2O2 inh 99.1 (no result: UCH37 DUB inh, M18AAP inhibitor)
Cc1ccc(-c2ccnc(=S)[nH]2)cc1	ALR H2O2 inh 100
CN(C)/C=C(\C#N)C(=O)N/N=C(\CC(=O)C(F)(F)F)c1ccco1	M18AAP inhibitor 30 (no result: UCH37 DUB inh, ALR H2O2 inh)
CCCC(=O)Nc1ccc(C(=O)NNC(=S)NC(=O)c2ccc(Br)o2)cc1	none
Cc1ccc(C2C(C#N)=C(N)SC(N)=C2C#N)c(C)c1	none (no result: Rtt109 HAT inh)
Cc1cc(C(=O)CSC(C)c2nc3ccccc3c(=O)[nH]2)c(C)n1C (centres undefined)	ALR H2O2 inh 99
CS(=O)(=O)Cc1ccc(C(=O)Nc2cccc(-c3nc4ccccc4[nH]3)c2)cc1	none
Cc1cc(C)n2nc(C(=O)NN=Cc3ccccc3Cl)nc2n1	none (no result: FAS-TE inh, Rtt109 HAT inh, ALR H2O2 inh, M18AAP inhibitor, HDAC3 inhib)
CC(=O)c1cccc(NC(=O)CSc2nc(=O)n(CCN3CCOCC3)c3c2CCCC3)c1	none (no result: M18AAP inhibitor)
NC(Cc1ccc([N+](=O)[O-])cc1)=NOC(=O)COc1ccc2ccccc2c1	none (no result: FAS-TE inh, Rtt109 HAT inh, ALR H2O2 inh, M18AAP inhibitor, HDAC3 inhib)
CC/C(=N\O)c1ccc(O)c(OC)c1	ALR H2O2 inh 99 (no result: UCH37 DUB inh)
Cn1c(N2CCOCC2)nc(-c2ccccc2)c1-c1ccccc1	ALR H2O2 inh 98.8 (no result: Rtt109 HAT inh)
COc1ccc(C=NNc2nc(-c3cccnc3)nc3ccccc23)c(OC)c1	none (no result: FAS-TE inh, Rtt109 HAT inh, ALR H2O2 inh, M18AAP inhibitor, HDAC3 inhib)
O=C(O)c1ccccc1CSC1=NCCS1	ALR H2O2 inh 97.8
O=C(CN(Cc1ccccc1)S(=O)(=O)c1ccccc1)NN=Cc1ccccc1C(=O)O	none (no result: FAS-TE inh, Rtt109 HAT inh, ALR H2O2 inh, M18AAP inhibitor, HDAC3 inhib)
CCn1c(NCc2cc(OC)ccc2OC)nc2ccccc21	none
COc1cc(C)nc(NS(=O)(=O)c2ccccc2)n1	none
Cc1c(N=Cc2ccccn2)c(=O)n(-c2ccccc2)n1C	ALR H2O2 inh 98
COCCNC(=S)NN=C(C)c1ccc(Cl)c(Cl)c1	none (no result: FAS-TE inh, Rtt109 HAT inh, ALR H2O2 inh, M18AAP inhibitor, HDAC3 inhib)
CC1(C)Cc2ccccc2-c2nnc(SCC(=O)N3CCN(c4ccccc4)CC3)n21	ALR H2O2 inh 96.9
COc1ccc(/C=C(\C#N)C(=O)NC(C)c2ccccc2)cc1O (centres undefined)	ALR H2O2 inh 86.9
Cc1cc(NC(=O)CSc2nc3c(cc2C#N)CCC3)no1	none (no result: ALR H2O2 inh)
Cc1cccc(N2CCN(C(=O)c3ccc4c(c3)NC(=O)C(CSCc3ccc(F)cc3)N4)CC2C)c1 (centres undefined)	ALR H2O2 inh 97 (no result: UCH37 DUB inh, FAS-TE inh, Rtt109 HAT inh)
Cc1cccc(NC(=O)C2CC(=O)N/C(=N/N=Cc3ccco3)S2)c1 (centres undefined)	none (no result: FAS-TE inh, Rtt109 HAT inh, ALR H2O2 inh, M18AAP inhibitor, HDAC3 inhib)
COc1ccc(C=NOCC(=O)N=Nc2c(O)[nH]c3ccc(Br)cc23)cc1	none (no result: FAS-TE inh, Rtt109 HAT inh, ALR H2O2 inh, M18AAP inhibitor, HDAC3 inhib)
COc1cc(NC(C)CCc2ccccc2)cc(OC)c1OC (centres undefined)	ALR H2O2 inh 87.9
Cn1nc(-c2ccc(Cl)cc2)nc2c(=O)n(C)c(=O)nc1-2	UCH37 DUB inh 91.9 (no result: FAS-TE inh)
COc1cc(C=NNC(=O)CSCc2ccc([N+](=O)[O-])cc2)cc(OC)c1OC	none (no result: FAS-TE inh, Rtt109 HAT inh, ALR H2O2 inh, M18AAP inhibitor, HDAC3 inhib)
Cc1cc(C)n2nc(C(=O)NN=Cc3ccccc3C)nc2n1	none (no result: FAS-TE inh, Rtt109 HAT inh, ALR H2O2 inh, M18AAP inhibitor, HDAC3 inhib)
COc1ccc2cc(C3C(C#N)=C(N)OC(C)=C3C(C)=O)c(Cl)nc2c1 (centres undefined)	ALR H2O2 inh 96
Cc1ccc(-c2cc(C(=O)NN=Cc3ccccc3)n[nH]2)o1	none (no result: FAS-TE inh, Rtt109 HAT inh, ALR H2O2 inh, M18AAP inhibitor, HDAC3 inhib)
CC(C)C(C(=O)O)N1C(=O)/C(=C/C=C/c2ccco2)SC1=S (centres undefined)	ALR H2O2 inh 98.9
CCOC(=O)C(=NNc1ccccc1[N+](=O)[O-])c1csc(Nc2ccccc2)n1	none (no result: FAS-TE inh, Rtt109 HAT inh, ALR H2O2 inh, M18AAP inhibitor, HDAC3 inhib)
C(/C=C/c1ccccc1)=NNc1nncc(-c2ccccc2)n1	none (no result: FAS-TE inh, Rtt109 HAT inh, ALR H2O2 inh, M18AAP inhibitor, HDAC3 inhib)
COc1ccc(C(=O)n2nc(-c3ccco3)nc2N)cc1	HDAC3 inhib 84
Cc1ccc(-c2cc(C(=O)Nc3c(C)n(C)n(-c4ccccc4)c3=O)[nH]n2)c(O)c1	none
O=C(Nn1c(O)c(C=C2N=c3ccccc3=N2)sc1=S)c1ccc(Cl)cc1	none
CCC(=O)Nc1cc(C(=O)OCC(=O)c2ccc(Cl)cc2Cl)ccc1C	none
COc1ccc2c(c1)C(=NO)c1cc(OC)ccc1-2	ALR H2O2 inh 96.1
CC1CCc2c(sc3nc(CN4CCOCC4)nc(Sc4ccccc4)c23)C1 (centres undefined)	ALR H2O2 inh 98.4
COc1cc(C=NNc2cc(C)nc(NS(=O)(=O)c3ccccc3)n2)ccc1O	none (no result: FAS-TE inh, Rtt109 HAT inh, ALR H2O2 inh, M18AAP inhibitor, HDAC3 inhib)
COc1ccc(C=NNC(=O)c2nnn(-c3nonc3N)c2CN(C)c2ccccc2)cc1	none (no result: FAS-TE inh, Rtt109 HAT inh, ALR H2O2 inh, M18AAP inhibitor, HDAC3 inhib)
COc1ccc(C(=O)NC(=S)NNC(=O)c2cnccn2)cc1OC	ALR H2O2 inh 98
CN=c1scc(-c2cccs2)n1/N=C/c1ccc(O)c(O)c1O	ALR H2O2 inh 99, M18AAP inhibitor 31 (no result: UCH37 DUB inh)
Oc1cccc(/C=N/NC(=S)Nc2cccnc2)c1O	ALR H2O2 inh 90 (no result: UCH37 DUB inh)
Cn1cnc([N+](=O)[O-])c1Sc1nc2ccccc2[nH]1	ALR H2O2 inh 99 (no result: Rtt109 HAT inh)
